Experimental data taken from PMC2882528 (Molecular pharmaceutics, 2010).

Experiments:
Type in all cases: cell-based, rat
[1] = tested on: CHOP; assay: Western blot analysis of CHOP; conditions: IEC-6 cells, 4 h; for Effect of antioxidant on ritonavir-induced CHOP expression: ritonavir 15 µM
[2] = tested on: IEC-6 cells; assay: Measurement of intracellular ROS; conditions: ritonavir 15 µM, VC 15 µg/ml, EL 20 µg/ml, OA 10 µg/ml, 4 h
Summary of the method: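 IEC-6 rat intestinal epithelial cells (passages 15-20; DMEM, 10% FBS, 0.1 U/mL insulin, penicillin/streptomycin, 37 °C, 5% CO2) in 12-well plates are exposed for 4 h to test compound with or without antioxidant, all in DMSO. One fraction is used for protein. The other is lysed in 0.1 N NaOH/50% methanol and centrifuged, and fluorescence is read at ex 485/em 520 nm. Results are mean ± SD of 3 independent experiments.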

[3] = tested on: IEC-6 stable cell line expressing SEAP; assay: SEAP enzyme activity assay; conditions: ritonavir 15 µM; VC 15 µg/ml, VE 20 µg/ml, EL 20 µg/ml, OA 10 µg/ml; 24 h
Summary of the method: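 An IEC-6 line stably transfected with pSEAP reporter plasmid is treated for 24 h with test compound (15 µM) alone or with individual antioxidant. DMSO is the vehicle control and thapsigargin 100 nM is the ER-stress reference. Secreted alkaline phosphatase activity is expressed as percent of vehicle control. Results are mean ± SD of 3 independent experiments.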

CHOP expression ([1]; 15 µM)	Molecule	Effect of antioxidant on ritonavir-induced CHOP expression [1]	Effect of antioxidant on ritonavir-induced ROS production [2]	Effect of antioxidant on ritonavir-induced inhibition of SEAP activity [3]
–	CCCCCCCC/C=C\CCCCCCCC(=O)O [oleic acid]	significantly reduced	able to reduce	significantly inhibited
–	O=C1O[C@H]([C@@H](O)CO)C(O)=C1O [vitamin C]	significantly reduced	able to reduce	significantly inhibited
–	vitamin E	less effect	–	significantly inhibited
significantly induced	CC(C)c1nc(CN(C)C(=O)N[C@H](C(=O)N[C@@H](Cc2ccccc2)C[C@H](O)[C@H](Cc2ccccc2)NC(=O)OCc2cncs2)C(C)C)cs1 [ritonavir, reference compound]	–	–	–
–	CCCCC/C=C\C/C=C\CCCCCCCC(=O)OCC [ethyl linoleate]	significantly reduced	able to reduce	significantly inhibited
